UPR XBP1 act – activators of adaptive arm of unfolded protein response (XBP1). CHO-XBP1 luciferase reporter, IRE1-XBP1 UPR activation, luminescence; percent of tunicamycin response, DMSO as zero. activation, % at 20 µM. 0.33% of 330,000 active. AID 463104;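 active = versus positive control, 20 µM dose yields 30% or more activation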;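 also: 100% = tunicamycin at 10 µg/mL and 0% = DMSO only wells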
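Signal: luciferase luminescence; Assay system: CHO-XBP1 luciferase reporter cells; Amount: one thousand reporter cells per well; Dosing: 20 µM single concentration, DMSO 1%; Benchmarks: high control tunicamycin 10 µg/mL final, low control DMSO vehicle only; Schedule: 6 h compound exposure at 37 °C, 5% CO2; Evaluation: percent activation relative to tunicamycin reference.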
Beta2AR agonist – human beta-2 adrenergic receptor agonism by FAP; P07550; Am2.2-beta2AR cells, FAP receptor internalization, flow cytometry; response, % (test concentration not listed); 0.43% of 340,000 active; AID 504454;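 active = response above a set limit, near 3 SD of response in nonfluorescent compounds, cut at about 42% in these data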
CHOP UPR activ – activators of apoptotic arm of unfolded protein response (CHOP) | 0.34% of 330,000 active | activation, % at 10 µM | AID 449763 | CHO-CHOP luciferase reporter, UPR activation, luminescence; percent of tunicamycin response over DMSO baseline;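 active = at 10 µM dose, activation of 40% or more, normalized to positive control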;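 also: 100% = tunicamycin at 10 µg/mL and 0% = DMSO alone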
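Material: CHO-CHOP cells, stable luciferase reporter of PERK-eIF2a-CHOP signalling; quantity: 500 reporter cells seeded per well; buffer or medium: F12 medium containing 10% fetal bovine serum; compound: one dose, 10 µM in 0.5% DMSO; incubation: 6 h compound treatment, 37 °C; measured by: Steady-Glo luciferase luminescence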
CHOP inh – CHOP inhibition in unfolded protein response | CHO-K1 CHOP-promoter luciferase, tunicamycin-induced, 15-18 h | inhibition, % at 10 µM | 3.8% of 220,000 active | AID 2732;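 active = compounds that reduced the stress-induced luciferase reporter signal by more than about 70% of percent inhibition, limit read from the data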;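 also: 0% = tunicamycin plus vehicle and 100% = wells without tunicamycin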
VLA-4 inh – inhibition in a human VLA-4 binding assay | VLA-4 expressing cells, ligand binding flow cytometry | inhibition, % (about 7 µM as worked out from the volumes in the protocol) | 0.2% of 330,000 active | AID 2557; in the data active = inhibition above about 50%
* marks the source's active call; other numbers are inactive results; . = not tested or not shown. Only a selection was taken, and hits are over-represented in it overall.

SMILES	UPR XBP1 act	Beta2AR agonist	CHOP UPR activ	CHOP inh	VLA-4 inh
O=C(/C=C/c1ccc2c(c1)OCO2)NCCSCc1cccc(Cl)c1	2.7	44.2*	-0.2	31.4	10.1
COc1cc(/C=N/NC(=O)Cn2nc([N+](=O)[O-])cc2C)cc(Br)c1OCc1ccccc1	13.8	4.4	0.4	36.3	-16.0
CC(C)[C@H](NC(=O)c1ccccc1)C(=O)OCC(=O)/C=C1/N(C)c2ccccc2C1(C)C	0.1	12.0	0.4	70.0*	-181.9
CCC1CCc2c(sc(NC(=O)c3cnccn3)c2C(N)=O)C1 (centres undefined)	6.0	-1.4	6.6	.	10.3
O=C(c1ccccc1F)N1CCN(c2ccccc2)CC1	-2.7	-1.5	-0.9	-6.5	8.8
COCCN1CCN(C(=O)c2cc(COc3ccc(Cl)cc3OC)on2)CC1	-0.2	-1.7	5.0	.	-12.2
CCOC(=O)c1sc2ncn(CC(=O)Nc3cc(C)on3)c(=O)c2c1C	6.0	14.7	-0.5	.	-10.0
COc1ccc(-c2cc3c(nn2)-c2ccccc2C3=O)cc1	-6.2	0.6	-5.1	77.9*	0.6
Cc1[nH]n(-c2ccc(Cl)cc2)c(=O)c1N=Nc1cccnc1	1.2	-7.3	3.0	89.6*	-7.2
O=C(Nc1cc(F)c(Br)cc1F)c1ccc(Cl)cc1	7.4	-3.5	6.1	33.2	-4.8
COc1ccc(S(=O)(=O)N2CCN(Cc3ccco3)CC2)cc1	-2.1	1.0	1.3	.	14.2
CNC(=O)/C(C#N)=C/c1c(N(Cc2ccccc2)Cc2ccccc2)nc2c(C)cccn2c1=O	.	60.5*	.	35.7	-36.2
O=c1[nH]c(Cn2nnc(-c3ccccc3)n2)nc2scc(-c3ccccc3)c12	-2.5	-7.6	-0.3	89.2*	0.0
CC(NC(=O)COC(=O)CN1C(=O)NC2(CCCC2)C1=O)c1ccc(F)cc1 (centres undefined)	.	1.9	.	.	.
COC(=O)c1ccc(NC(=O)C(=O)c2cn(CC(=O)N3CCOCC3)c3ccccc23)cc1	5.4	0.8	4.5	.	-0.7
Cc1nn(Cc2c(F)c(F)c(F)c(F)c2F)c(C)c1NC(=O)c1ccc(COc2ccc(Cl)cc2Cl)o1	1.0	-1.9	4.2	70.2*	-15.1
O=C(NCCNC(=O)c1ccccn1)c1ccc(-c2ccccc2)cc1	-3.9	-4.5	0.1	.	18.5
O=C(NC1CCCCC1)C(c1ccc(F)cc1)N(Cc1ccco1)C(=O)Cn1nnc2ccccc21 (centres undefined)	0.4	-3.9	0.3	74.0*	20.7
COc1cccc(N2CCN(c3ccc(S(=O)(=O)N4CCN(C)CC4)cc3[N+](=O)[O-])CC2)c1	-3.4	11.8	-1.9	.	-3.0
O=C(Oc1c(Cl)cc(Cl)c2cccnc12)c1cccc([N+](=O)[O-])c1	6.8	5.5	-0.1	96.8*	5.9
Cc1noc(C)c1C(=O)OCC(=O)Nc1c(F)cccc1F	-1.4	-0.7	0.8	10.3	0.3
COC(=O)c1cc(NC(=O)Cc2cc(OC)c(OC)c(OC)c2)cc(C(=O)OC)c1	2.9	5.6	-1.5	16.8	2.2
Cc1cc(C)c2c(CC(=O)Nc3nccs3)coc2c1	4.3	-5.4	-1.6	82.3*	21.6
O=C1c2ccccc2-c2nnc(-c3ccccc3)cc21	-7.5	-15.7	-6.3	72.8*	10.2
Cc1ccccc1N=C(NOCc1ccc(Cl)cc1Cl)c1nonc1N	0.1	15.5	0.2	84.8*	-5.2
SMILES	UPR XBP1 act	Beta2AR agonist	CHOP UPR activ	CHOP inh	VLA-4 inh
CC1CCCC(C)N1/N=C/C=C/c1ccccc1[N+](=O)[O-] (centres undefined)	0.6	-8.7	1.5	70.7*	2.0
COc1cc(SC)ccc1C(=O)Nc1ccc(Cl)cn1	-10.0	-8.1	-7.0	86.2*	9.1
Cc1ccc(C(=O)Nc2cccc(C(F)(F)F)c2)cc1Nc1cncnc1	0.4	-1.8	0.8	.	2.4
Cc1ccc(-c2cc(C(F)F)nc(NCc3cccnc3)n2)cc1	-0.8	-3.6	3.0	75.7*	-3.4
Cc1ccccc1NC(=O)Cn1nnc(-c2ccc(N3CCOCC3)cc2)n1	10.6	2.5	-0.1	-15.4	1.8
CCN1C(=O)C(CC(=O)Nc2ccc(Br)cc2)N(CCCc2ccccc2)C1=S (centres undefined)	3.6	15.9	-0.2	89.3*	-0.1
CC(C)[C@H]1C(=O)Nc2ccccc2N1C(=O)N[C@@H](Cc1ccccc1)C(=O)N[C@@H](C(=O)O)c1ccccc1	-1.6	4.4	-2.5	.	9.2
Cc1ccc(NNC(=O)C(O)(c2cccc(C(F)(F)F)c2)c2cccc(C(F)(F)F)c2)cc1	-1.4	16.7	-0.3	106.9*	-7.8
CCC(=O)N1CCCN(S(=O)(=O)c2ccc(C)cc2)C1c1ccc(OC)cc1 (centres undefined)	-5.3	-9.2	-1.6	.	5.0
